Our source for the IC50 and Activity values is ChEMBL document CHEMBL3232944 (Bioorg Med Chem Lett, 2014).

pIC50: −log10 of the molar value.

Data set [1] addresses T1, Prostaglandin G/H synthase 1 (Ovis aries, UniProt P05979).
T1 sequence (P05979 whole entry): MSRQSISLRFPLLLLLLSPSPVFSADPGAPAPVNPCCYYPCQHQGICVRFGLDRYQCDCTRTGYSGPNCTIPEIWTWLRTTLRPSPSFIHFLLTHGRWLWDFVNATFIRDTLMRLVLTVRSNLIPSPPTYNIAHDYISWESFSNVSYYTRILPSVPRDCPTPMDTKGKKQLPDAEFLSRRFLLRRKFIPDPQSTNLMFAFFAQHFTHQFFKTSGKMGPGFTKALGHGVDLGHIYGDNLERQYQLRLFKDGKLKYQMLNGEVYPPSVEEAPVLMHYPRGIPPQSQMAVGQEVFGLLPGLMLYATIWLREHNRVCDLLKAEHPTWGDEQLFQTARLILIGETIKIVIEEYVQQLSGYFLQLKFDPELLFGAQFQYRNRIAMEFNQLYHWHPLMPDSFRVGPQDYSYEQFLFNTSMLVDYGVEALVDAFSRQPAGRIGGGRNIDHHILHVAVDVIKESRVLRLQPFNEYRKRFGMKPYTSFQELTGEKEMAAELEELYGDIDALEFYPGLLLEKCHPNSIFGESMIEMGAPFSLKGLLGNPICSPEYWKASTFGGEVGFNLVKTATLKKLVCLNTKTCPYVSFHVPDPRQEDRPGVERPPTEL
As to the kind of experiment: Inhibition of ovine COX-1 assessed as decrease in PGH2 production using arachidonic acid as substrate treated with enzyme for 10 mins prior to substrate challenge for 2 mins by enzyme immunoassay. An outline of the steps:
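Ovine COX-1 was mixed with test compound at various concentrations plus heme and held 10 min at 37 °C. Arachidonic acid was then added and the reaction ran another 2 min at 37 °C. PGH₂ was reduced with SnCl₂, and the resulting PGF₂α was quantified by EIA using a broadly specific prostaglandin antibody. Boiled (3 min) enzyme served as background and compound-free samples as control. IC50 taken from at least three experiments.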

Data set [2] deals with RAW264.7. Nature of the data set: Cytotoxicity against mouse RAW264.7 cells assessed as cell viability at >10 uM after 24 hrs by MTT assay in presence of LPS. In kind it is cell-based. Particulars: raw264.7, 24 h. The method in brief:
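RAW 264.7 cells plated at 10⁵ cells/well, exposed to various concentrations of compound in the presence of LPS for 24 h. Viability read by colorimetric MTT assay. At least three independent experiments.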
(In general: Tetrazolium dyes change colour on reduction, which living cells bring about.)

On to `Cc1ccc(C2=C(c3ccc(S(N)(=O)=O)cc3)C(=O)NC2=O)cc1`, for which the pIC50 in data set [1] was below 4.00. Further, the Activity entry in data set [2] is on record as “Non-toxic”.
On the same counts, the results for `COc1ccc(C2=C(c3ccc(S(N)(=O)=O)cc3)C(=O)NC2=O)cc1` are below 4.00 and “Non-toxic”.
`NS(=O)(=O)c1ccc(C2=C(c3ccc(Cl)cc3)C(=O)NC2=O)cc1`: the pIC50 in data set [1] is below 4.00. Further, the Activity entry in data set [2] is “Non-toxic”.
On the same counts, the results for `CN1C(=O)C(c2ccccc2)=C(c2ccc(S(N)(=O)=O)cc2)C1=O` are below 6.00 and “Non-toxic”.
On the same counts, the results for `Cc1ccc(C2=C(c3ccc(S(N)(=O)=O)cc3)C(=O)N(C)C2=O)cc1` are below 6.00 and “Non-toxic”.
Regarding `COc1ccc(C2=C(c3ccc(S(N)(=O)=O)cc3)C(=O)N(C)C2=O)cc1`, the pIC50 in data set [1] was below 6.00. In addition, the Activity result in data set [2] is given as “Non-toxic”.
`CN1C(=O)C(c2ccc(Cl)cc2)=C(c2ccc(S(N)(=O)=O)cc2)C1=O`: the pIC50 in data set [1] was below 6.00. Besides, the Activity result in data set [2] is reported as “Non-toxic”.
For `NS(=O)(=O)c1ccc(C2=C(c3ccccc3)C(=O)NC2=O)cc1`, in data set [1], the pIC50 is 3.90. Further, the Activity entry in data set [2] was “Non-toxic”.

What is called pIC50 is −log10 of the IC50, conventionally taken in molar units.
